Screening results (PubChem BioAssay)
The list is not random: actives were taken first. Their share in the collection is about 2.3%.
V1aR counter – counter-screen for oxytocin receptor agonists: human V1a receptor agonists; P37288; CHO-V1R cells, Fluo-8 calcium fluorescence, agonist mode; 0% DMSO, 100% 3 nM vasopressin; activation, % at 3 µM; 320,000 tested, 0.25% active; AID 2797;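 active = activation above the mean activation of all tested compounds plus 3 SD, per screening run, cut at about 20% in these data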;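 note: signal is peak over basal fluorescence ratio across a 100 second FLIPR read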
Target sequence (P37288 whole entry, looked up): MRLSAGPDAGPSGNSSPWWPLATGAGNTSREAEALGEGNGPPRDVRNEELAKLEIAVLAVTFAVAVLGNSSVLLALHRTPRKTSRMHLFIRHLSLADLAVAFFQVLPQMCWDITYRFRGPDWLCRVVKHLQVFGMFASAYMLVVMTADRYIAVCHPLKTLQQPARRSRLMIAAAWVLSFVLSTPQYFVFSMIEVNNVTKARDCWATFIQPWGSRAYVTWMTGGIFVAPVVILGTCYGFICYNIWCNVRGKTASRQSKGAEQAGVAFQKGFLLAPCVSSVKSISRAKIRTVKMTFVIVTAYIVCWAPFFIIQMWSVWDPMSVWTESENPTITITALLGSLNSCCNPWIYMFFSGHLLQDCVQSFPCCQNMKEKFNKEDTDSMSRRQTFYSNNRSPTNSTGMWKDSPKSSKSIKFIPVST
TAAR1 agonist – agonists of human TAAR1; Q96RJ0; CHO RD-HGA16 TAAR1, Fluo-8 calcium fluorescence; vehicle wells 0%, saturating PEA agonist 100%; activation, % at 3 µM; 360,000 tested, 0.99% active; AID 624467;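 active = activation above the mean activation of all test compounds in the run plus 3 SD, cut at about 38% in these data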
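Assay system – CHO-derived RD-HGA16 cells with stable Gα16 and human TAAR1 · Compound dosing – one-point dosing at 3 µM (nominal) · Incubation – 17-24 h seeding, 75 min 37 °C dye, 30 min RT · Measured by – kinetic Fluo-8 calcium fluorescence · Control set – DMSO vehicle as 0%, PEA at EC100 as 100% · Repeats – single well for each compound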
TAAR1 antagonist – antagonists of human TAAR1; AID 624466; 360,000 tested, 1.5% active; inhibition, % at 3 µM; CHO RD-HGA16 TAAR1, Fluo-8 calcium fluorescence, antagonist;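 active = inhibition above a per-plate cutoff, the mean inhibition of test compounds on that plate plus 3 SD, cut at about 49% in these data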;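 note: 0% = DMSO plus EC80 beta-PEA response and 100% = DMSO alone without agonist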
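Material: CHO RD-HGA16 cells bearing hTAAR1; compound dosing: one-point dosing, 3 µM nominal final; schedule: dye loading 75 min at 37 °C, then 30 min room temperature; measured by: calcium fluorescence with Fluo-8; control set: vehicle and agonist controls; replication: n of 1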
OXTR agonist – activates the human oxytocin receptor | P30559 | CHO-OTR cells, Fluo-8 calcium fluorescence; normalized: DMSO 0%, oxytocin 100% | activation, % at 3 µM | 320,000 tested, 0.32% active;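 active = activation above the mean of all tested compounds plus 3 SD, cutoff set per screening run, cut at about 20% in these data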;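 note: peak over basal fluorescence ratio from a 100 s FLIPR kinetic read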
OXTR potentiator – potentiates the human oxytocin receptor response; CHO-OTR cells, Fluo-8 calcium fluorescence, potentiator mode; 0% = oxytocin EC15, 100% = EC100; AID 2445; activation, % at 3 µM; 320,000 tested, 0.061% active; P30559;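 active = activation above that plate's cutoff, the mean activation of tested compounds plus 3 SD, cut at about 6.6% in these data, passing the limit was not always enough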;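 note: 100% uses oxytocin at 75 nM as the full agonist control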
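assay system = CHO-OTR cells, human receptor | schedule = compound 6 min at room temperature before oxytocin, 100 s read | detection = Fluo-8 intracellular calcium fluorescence, ex 470-495, em 515-575 nm | evaluation = normalized max/min fluorescence ratio, % activation | control set = EC15 oxytocin alone as 0%, 75 nM oxytocin (EC100) as 100%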
Numbers without * were called inactive; nt = no result shown.

SMILES	V1aR counter	TAAR1 agonist	TAAR1 antagonist	OXTR agonist	OXTR potentiator
COc1ccc(NC(=O)N(C)C[C@H]2Oc3c(NC(=O)Nc4ccc5c(c4)OCO5)cccc3C(=O)N([C@H](C)CO)C[C@@H]2C)cc1	1	22	49*	1	-2
CC(=O)Nc1ccc(S(=O)(=O)N(C)CC(=O)OCC(=O)N(C)c2ccccc2)cc1	1	1	10	0	-1
O=C(CSCc1ccc([N+](=O)[O-])cc1)Nc1ccccc1C(=O)O	-1	4	-26	-2	-11
CN1CCS/C1=C/C=C1/SC(=S)N(Cc2ccccc2)C1=O	7	36	12	17	-10
COCCn1c2nc(=O)n(-c3ccccc3)c(=O)c-2nc2ccccc21	nt	59*	20	nt	nt
CC1=NN(c2ccccc2)C(=O)/C1=C/C=C/c1ccccc1	0	-2	18	-2	-5
COc1cc(OC)c(N(C)S(=O)(=O)c2cccc(C(=O)Nc3nc(C)cs3)c2)cc1Cl	2	8	51*	1	-7
CCCC1/C(=N/O)CC(c2ccccc2)NC1c1ccccc1 (centres undefined)	3	18	57*	0	-29
Cc1ccc(N(CC(=O)N2CCN(c3ccccc3F)CC2)S(=O)(=O)c2c(C)noc2C)cc1	0	4	12	0	-8
C=CC[C@H](CC(=O)N(CCO)Cc1ccccc1)C(=O)N[C@@H](C)COC(=O)[C@@H](CC=C)Cc1ccc(F)cc1	4	20	54*	1	-5
S=C(NCCCc1cnc[nH]1)NCCCN(Cc1ccc(Cl)cc1)c1ccc(Br)cn1	nt	38*	38	nt	nt
O=C1CSC(=S)N1/N=C/c1cc(Br)c(O)c(Br)c1	140*	nt	nt	158*	-16
COc1cc(/C=C/C(=O)OCC(=O)N(CC(C)C)c2c(N)n(Cc3ccccc3)c(=O)[nH]c2=O)ccc1O	nt	25	49*	nt	nt
COc1cc(/C=C/C(=O)OCC(=O)Nc2ccc(S(N)(=O)=O)cc2)ccc1O	0	1	-14	0	-1
COc1cc2ccc(-c3ccc4ccccc4n3)cc2cc1OC	nt	10	58*	nt	nt
CC1(C)Cc2c(sc(NC(=O)c3ccc(C(=O)c4ccccc4)cc3)c2C(N)=O)C(C)(C)N1	9	46*	17	17	-15
CCN(CC)c1ccc(NC(=O)Nc2ccc(C(C)=O)cc2)cc1	6	20	32	3	-15
COc1ccc(-c2csc(Nc3ccc(S(=O)(=O)Nc4cc(OC)nc(OC)n4)cc3)n2)cc1	1	-1	34	6	-11
CN1CCN(C(=O)c2cc3c(c(-c4cccc(C#CC(C)(C)O)c4)n2)[C@@H](CCO)N(S(=O)C(C)(C)C)C3)CC1 (some centres undefined)	nt	7	-6	nt	nt
Cc1cccc2cc(CN(CC3CCCO3)S(=O)(=O)c3ccccc3)c(=O)[nH]c12 (centres undefined)	4	10	49*	2	-7
CC(C)(C)[C@H]1COC(=O)[C@@H](Cc2ccc(F)cc2)C/C=C\C[C@@H](CC(=O)N[C@H](CO)Cc2ccccc2)C(=O)N1	2	29	27	4	-5
Cc1ccc(NC(=O)Nc2ccc3c(c2)N(C)C(=O)CS3)nc1	0	24	49*	1	-4
O=C(Oc1ccc2c(c1)OCO2)c1ccc(Br)c(S(=O)(=O)N2CCOCC2)c1	5	21	51*	3	-9
O=C(CCSCc1ccc(Cl)cc1)NCCC1=CCCCC1	0	4	0	-2	-5
CCN(CC)S(=O)(=O)c1cccc(C(=O)Nc2nc3cc4c(cc3s2)OCCO4)c1	2	4	52*	0	-9
SMILES	V1aR counter	TAAR1 agonist	TAAR1 antagonist	OXTR agonist	OXTR potentiator
CN1CCN(C(=O)c2cc3c(c(-c4cccc(-c5cccnc5)c4)n2)[C@@H](CCO)N(C(=O)CC2CC2)C3)CC1	nt	1	-29	nt	nt
CC(=O)N1CCN(CCS(=O)(=O)c2ccc(Br)cc2)CC1	0	15	-10	1	0
CC(C)(CNC(=S)NCCc1ccccc1)CNC(=S)NCCc1ccccc1	nt	46*	62*	nt	nt
Oc1ccc(CCNc2ncnc3ccc(Cl)cc23)cc1	8	5	51*	12	-25
CC1(Cc2ccc(OC(F)(F)F)cc2)C(=O)Nc2ccc(OC(F)(F)F)cc21 (centres undefined)	nt	0	-20	nt	nt
OC(c1ccccc1)(c1ccccc1)C1CCN(CCCOc2ccncc2)CC1	nt	33	21	nt	nt
COc1cc(NC(=O)COC(=O)CCOc2ccc(C)cc2)cc(OC)c1	0	0	-11	-1	3
O=P(CCCCCCCCCP(=O)(c1ccccc1)c1ccccc1)(c1ccccc1)c1ccccc1	24*	33	90*	20*	-21
O=C1OC2(c3ccccc31)c1cc(I)c(O)c(I)c1Oc1c2cc(I)c(O)c1I	659*	nt	nt	670*	-26
CC(C)(C)OC(=O)N1CCC(NC(=O)c2[nH]cnc2C(=O)Nc2ccon2)CC1	0	10	11	0	-2
Cc1[nH]c2ccccc2c1/C=C(\C#N)C(=O)NCc1ccccc1	3	11	-5	2	-7
Cc1ccc(/C=N/NC(=O)c2nnn(-c3nonc3N)c2C(C)C)s1	4	47*	-1	2	-4
O=C(Nc1ccc(F)cc1Cl)c1ccc2c(=O)n3c(nc2c1)CCC3	1	1	-7	1	-8
C#CCOCCOCCOCCNc1nc(N2CCN(C(=O)CCCCCCCCCCNC(=O)Cn3cc(C[C@@H](C)O)nn3)CC2)nc(N2CCN(C(=O)CCCCCCCCCCNC(=O)[C@H](CO)n3cc(CCCSC)nn3)CC2)n1	5	3	49*	2	-3
CCOC(=O)c1ccc(Nc2ncnc3nc[nH]c23)cc1	0	9	22	0	-7
O=C(COC(=O)c1ccc[nH]c1=O)NC1CC1	0	0	-8	3	2
Cc1ccc(S(=O)(=O)Cc2ccc(C(=O)N3CCN(c4cc(C)ccc4C)CC3)o2)cc1	0	8	2	-1	3
COc1ccc(C2=NOC(Cn3nc(-c4ccccc4)cc3C(=O)NCc3cccs3)C2)cc1 (centres undefined)	4	12	42	2	-4
COc1cc(C(=O)OCC(=O)c2cc(C)n(C)c2C)cc(OC)c1OC	0	-1	-19	-2	-3
Cc1cc(SCC(N)=O)nc(SCC(=O)c2ccccc2)n1	3	1	4	3	-9
O=C(NCCc1ccc(Cl)cc1)C1CCN(C(=O)N2CCOc3ccccc32)CC1	4	21	50*	7	-8
CCCc1nc2ccccc2c(C(=O)OCC(=O)N2CCc3ccccc32)c1CC	1	0	52*	-1	-7
CC(=O)C1=C(C)N(Cc2ccc(F)cc2)C(=S)NC1c1cccc(Br)c1 (centres undefined)	nt	0	44	nt	nt
